Screens from PubChem.
Sampled rows, rich in hits. Any-hit rate of the full collection: about 1.5%.
TNF necrop inh: blocks TNF-alpha induced death of Jurkat FADD-/- cells. activation (protection from cell death), % at 10 µM. 220,000 compounds, 0.068% hits. Jurkat FADD-/- TNF necroptosis rescue, ATP luminescence, 24 h; 0 = TNF only, 100 = no-TNF cells. AID 463075;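 active means activation, meaning protection from cell death, of at least 50% relative to plate controls; inactive means activation below 50%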;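 further: necroptosis triggered by 40 ng/mL TNF-alpha added together with compound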
L929 necroptosis: blocks zVAD induced death of L929 cells | L929 zVAD necroptosis rescue, ATP luminescence, 24 h; with zVAD 60 µM | AID 1377 | 220,000 compounds, 0.38% hits | viability rescue, % at 10 µM;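 active means activation, scaled between plate controls, above about 75%, limit read from the data; inactive means activation under that limit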;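 further: 0% = zVAD with DMSO and 100% = DMSO alone without zVAD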
Dynein transport: dynein cargo transport inhibition | 3617.4 mouse cells, GR-EGFP nuclear translocation imaging; test concentration mostly 20 µM; stimulated with dexamethasone, 1 µM; active compounds read low | z-score, hits read low | 220,000 compounds, 0.47% hits | AID 1381;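 active means plate z-score of nuclear minus cytoplasmic receptor signal below a set negative limit, without overly bright fluorescence or cell loss, cut at about -3.5 in these data, passing the limit was not always enough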;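 further: z-score of nuclear minus cytoplasmic ring GR-EGFP intensity difference per well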
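medium = tetracycline-free induction medium containing charcoal-stripped FBS | probe or stimulus = dexamethasone, 1.0 µM final | timing = 48 h induction, then 1 h compound, then 30 min agonist, 37 °C | detection = automated 10x imaging of fixed Hoechst-stained cells | read-out basis = nuclear versus cytoplasmic GR-EGFP signal, averaged per well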
S1P4 antag: blocks the human S1P4 receptor | S1P4-expressing cells, antagonist mode, reporter read-out | inhibition, % at 4.98 µM | 220,000 compounds, 0.26% hits | AID 1510; in the data active means inhibition above about 29%;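 further: 0% = wells stimulated with agonist and 100% = vehicle wells without agonist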
Target sequence (O95977 whole entry, looked up): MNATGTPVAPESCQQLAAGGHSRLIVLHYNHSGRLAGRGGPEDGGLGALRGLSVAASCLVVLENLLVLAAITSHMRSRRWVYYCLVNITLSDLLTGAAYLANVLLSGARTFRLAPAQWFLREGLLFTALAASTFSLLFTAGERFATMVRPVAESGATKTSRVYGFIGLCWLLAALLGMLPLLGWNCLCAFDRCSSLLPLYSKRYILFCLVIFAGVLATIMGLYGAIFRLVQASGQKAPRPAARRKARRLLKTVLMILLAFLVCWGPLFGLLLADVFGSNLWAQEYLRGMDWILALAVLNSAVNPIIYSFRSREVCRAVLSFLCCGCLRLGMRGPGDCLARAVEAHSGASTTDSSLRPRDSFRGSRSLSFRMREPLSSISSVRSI
S1P4 ag: agonists of human S1P4 receptor; S1P4-expressing cell line, agonist reporter assay; activation, % at 4.98 µM; 220,000 compounds, 0.35% hits; AID 1509; in the data active means activation above about 11%;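 further: 0% = DMSO vehicle and 100% = reference agonist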
Tb hexokinase: blocks Trypanosoma brucei hexokinase 1 activity; recombinant TbHK1, G6PDH-coupled NADH A340; 220,000 compounds, 0.11% hits; inhibition, % at 10 µM;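 active means inhibition of 50% or more in the single-dose primary screen; inactive means inhibition below 50%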
The depositor's hits bear a star; i = inactive; / = no result shown.

SMILES	TNF necrop inh	L929 necroptosis	Dynein transport	S1P4 antag	S1P4 ag	Tb hexokinase
O=[N+]([O-])c1ccc(NCc2ccccc2)nc1	76*	3	0.19	1	-1	-21
Cc1nn(Cc2c(F)cccc2Cl)c(C)c1[N+](=O)[O-]	76*	1	-0.095	-7	0	9
O=[N+]([O-])c1ccc(Nc2ccccc2)nc1	90*	24	0.42	2	-1	22
CC(NC(=O)c1ccc(N(C)C)cc1)C1CC2CCC1C2 (configuration not stated)	1	0	-0.95	34*	1	-11
Cc1cc(C)n(CCO)c(=O)n1	2	0	-1	-3	2	3
COc1ccc(C)cc1N(CC(=O)N1CCc2ccccc2C1)S(C)(=O)=O	0	0	-0.3	9	1	-4
COc1ccc(C2CN=NC2C(=O)c2ccccc2)cc1 (configuration not stated)	79*	0	-0.2	-9	0	-19
N#Cc1ccccc1Sc1ccccc1C(=O)OCc1nnc(-c2ccccc2)o1	1	0	0.94	-15	-1	58*
Cc1nc2c(C#N)c[nH]n2c(=O)c1CCO	2	0	1.5	-8	0	-7
CCn1c(NC(C)=O)nc2ccccc21	-2	1	-0.14	-25	2	-1
CCOC(=O)C1(Cc2ccccc2C(F)(F)F)CCN(CC2CC2)CC1	3	-3	0.37	-11	-2	15
CCOC(=O)N1CCN(CCC(=O)c2ccc(Cl)cc2)CC1	1	/	-5.4*	10	3	2
COCCNC(=O)c1ccc2c(c1)ncn2-c1ccc(F)c(F)c1	-3	75*	0.047	-10	-1	4
CCN=c1scc(C)n1/N=C/c1ccc(O)c(O)c1O	-13	0	-1	-7	1	9
Cn1cc([N+](=O)[O-])c(C(=O)Nc2cc(Oc3cccnc3)cc([N+](=O)[O-])c2)n1	-16	69	-2.9	31*	-5	-7
COc1ccc(S(=O)(=O)N2c3ccccc3OCC2c2ccccc2)cc1 (configuration not stated)	-17	0	/	-9	-1	-2
CN(CC(=O)Nc1ccc(Cl)c(Cl)c1)Cc1nnc(-c2ccc(F)cc2)o1	0	1	-0.62	7	-1	-1
C=CCOC(=O)C1=C(C)NC(SCC(=O)Nc2nccs2)=C(C#N)C1c1ccc(Cl)cc1 (configuration not stated)	2	1	0.12	-10	0	1
CC(C)(C)OC(=O)N[C@@H](Cc1ccccc1)c1nnc(SCC(N)=O)o1	3	0	-0.39	0	2	-10
CCN1/C(=C/c2ccc3cc(C)ccc3[n+]2CC)Sc2ccccc21	-12	9	-5.1*	-34	-2	-4
CCOC(=O)CSC1=Nc2ccccc2C2=NC(CC(=O)NCc3ccc4c(c3)OCO4)C(=O)N12 (configuration not stated)	0	2	-0.86	10	72*	-10
CCCOC(=O)c1cc(-c2ccc(/C=C3/C(=O)N(C)C(=O)C(C#N)=C3C)o2)ccc1Cl	-2	1	-3.7*	-5	-1	16
CC(C)C(C(=O)NCc1ccco1)N(C(=O)CNS(=O)(=O)c1ccc(Cl)cc1)C1CCCC1 (configuration not stated)	0	0	0.59	8	11*	8
Cc1ccc(-c2cc(C(=O)NCc3cccnc3)no2)cc1	-3	0	0.45	2	2	-3
Cc1ccc2c(c1)NCC(C(=O)NCc1ccccc1)O2 (configuration not stated)	2	/	-0.23	-2	1	0
SMILES	TNF necrop inh	L929 necroptosis	Dynein transport	S1P4 antag	S1P4 ag	Tb hexokinase
CCN(CC)C(=O)NCc1c(C)cc(C)cc1C	2	0	1.3	28	1	2
COc1cccc(C2/C(=C(\O)c3ccc4c(c3)OCCO4)C(=O)C(=O)N2CCCN(C)C)c1OC (configuration not stated)	-3	0	-1.3	-7	38*	-4
COc1ccc(Br)cc1/C=C/C(=O)Nc1c(C)cccc1C	-2	0	0.085	95*	1	1
O=C(N/N=C/c1ccc([N+](=O)[O-])o1)c1cc(-c2ccncc2)nc2ccccc12	-23	1	-5*	9	0	-19
O=C(C1CCC(C(=O)N2CCc3ccccc32)CC1)N1CCc2ccccc21 (configuration not stated)	0	0	0.8	-23	1	1
O=C(COC(=O)C1(c2ccc(F)cc2)CCCC1)NCc1ccco1	-1	0	0.47	-4	3	2
CCOC(=O)Cn1cc(/C=N/N2C(=O)C3C4C=CC(C4)C3C2=O)c2ccccc21 (configuration not stated)	1	2	-0.76	-35	2	-3
CCn1c([N+](=O)[O-])nc2c1c(=O)[nH]c(=O)n2C	51*	-2	-3.2	23	-2	-10
COc1cc(O)c(C(CC(=O)N2CCOCC2)c2cc(OC)c(OC)c(OC)c2)c(OC)c1 (configuration not stated)	2	0	1.6	/	/	-9
CN1CCN(S(=O)(=O)c2ccc(NC(=S)NC(=O)c3ccc(Cl)cc3)cc2)CC1	-1	0	0.41	-3	13*	-2
Cc1cccc(N2C(=O)C(O)=C(C(=O)c3cccs3)C2c2ccc(Cl)cc2)n1 (configuration not stated)	3	0	-0.12	-1	0	-20
O=C(COC(=O)CCC(NC(=O)OCc1ccccc1)C(=O)OCC(=O)Nc1ccccc1)Nc1ccccc1 (configuration not stated)	2	1	0.76	-20	2	-6
O=C(CSC(=S)N1CCOCC1)N1N=CCC1c1ccccc1 (configuration not stated)	50*	0	-0.33	-14	3	-1
CS(=O)(=O)N1CCN(c2ccc(NC(=O)c3ccc([N+](=O)[O-])o3)cc2)CC1	-4	2	-1.3	28	-3	-25
C/C(=N/NC(=O)c1ccncc1)c1cc2ccc(O)cc2oc1=O	2	0	-0.38	-68	48*	-11
Cc1cc(C(F)(F)F)nc(NCc2cccnc2)n1	-1	1	-0.57	0	1	79*
COC(=O)c1ccc(C(C(=O)NCc2ccccc2)N(Cc2ccco2)C(=O)c2cnccn2)cc1 (configuration not stated)	-3	-1	1.9	2	19*	-9
COc1ccc2ncn(-c3ccccc3)c2c1	-3	88*	0.18	-7	0	6
CC(C)COC(=O)Cn1cnc2ccc(Br)cc2c1=O	57*	1	0.48	-5	2	6
Cc1c(Nc2cc(Cl)c3nonc3c2[N+](=O)[O-])c(=O)n(-c2ccccc2)n1C	-14	-5	-6*	-12	4	-3
CC(=O)O/C(=C\c1cn(C(C)=O)c2ccccc12)C(=O)O	0	-1	1.7	-3	0	-18
